Results of several laboratories.
Each line is one published result; the experiments were not run side by side. pIC50: −log10 of the molar value.
CTSB: Cathepsin B (CTSB, Homo sapiens, UniProt P07858)
STAT3: Signal transducer and activator of transcription 3 (STAT3, Homo sapiens, UniProt P40763)

| SMILES | target | test | conditions | quantity | result |
| --- | --- | --- | --- | --- | --- |
| Cn1nccc1[C@]1(CNC(=O)c2ccc(F)c(F)c2-c2ccc(C(F)(F)F)cc2)NC(=O)NC1=O | CTSB | enzyme activity, inhibitor | – | pIC50 | < 4.00 |
| NC(=O)CC[C@H](NC(=O)[C@@H]1CC[C@@H]2CCN(C(=O)CCCCCC#Cc3cccc4c3CN(C3CCC(=O)NC3=O)C4=O)C[C@H](NC(=O)c3cc4cc(C(=O)P(=O)(O)O)ccc4[nH]3)C(=O)N21)C(=O)NC(c1ccccc1)c1ccccc1 (stereo partly shown) | STAT3 | protein level, degrader, luciferase | – | DC50 | 360 to 380 nM |
| COC(=O)c1cc(N(C)C(=O)c2ccn3ncc(-c4ccc(C(=O)O)cc4)c3c2)ccc1Cl | Serine/threonine-protein kinase pim-1 (PIM1, Homo sapiens, UniProt P11309) | enzyme activity, inhibitor | – | pIC50 | 7.03 |
| NC(=O)CC[C@H](NC(=O)[C@@H]1CC[C@@H]2CCN(C(=O)CCCCCC#Cc3cccc4c3CN(C3CCC(=O)NC3=O)C4=O)C[C@H](NC(=O)c3cc4cc(C(F)(F)P(=O)(O)O)ccc4[nH]3)C(=O)N21)C(=O)NC(c1ccccc1)c1ccccc1 (stereo partly shown) | STAT3 | protein level, degrader, luciferase | – | DC50 | 360 to 380 nM |
| CCC(C(=O)Nc1cc(NC2CCNC2)ccc1C)n1cc(Br)cc2nc(SCc3ccc(F)cc3)nc1-2 (stereo not shown) | CTSB | enzyme activity, inhibitor | – | pIC50 | < 4.00 |
| CC[C@H](C)[C@H](NC(=O)[C@H](CO)NC(=O)CNC(=O)[C@@H](NC(=O)[C@@H](NC(=O)[C@@H](NC(=O)CN)[C@@H](C)O)C(C)C)[C@@H](C)O)C(=O)N[C@@H](CC(C)C)C(=O)N[C@H](C(=O)N1CCC[C@H]1C(=O)N[C@H](C(=O)N[C@@H](CC(=O)O)C(=O)N[C@@H](Cc1ccc(O)cc1)C(=O)NCC(=O)N[C@H]1CSSC[C@@H](C(=O)N[C@@H](CO)C(=O)N[C@H](C(=O)N[C@@H](C)C(=O)N[C@@H](CCSC)C(=O)N[C@@H](Cc2ccc(O)cc2)C(=O)NCC(=O)NCC(=O)N[C@H](C(=O)N[C@H](C(=O)N[C@@H](CC(=O)O)C(=O)N2CCC[C@H]2C(=O)N[C@H](C(=O)N[C@@H](CCCNC(=N)N)C(=O)N[C@@H](Cc2ccccc2)C(=O)N2CCC[C@H]2C(=O)N[C@@H](CC(N)=O)C(=O)N[C@@H](C)C(=O)N[C@@H](Cc2c[nH]c3ccccc23)C(=O)N[C@@H](CCCNC(=N)N)C(=O)N[C@@H](CCC(=O)O)C(=O)N[C@@H](CC(C)C)C(=O)O)[C@@H](C)CC)[C@@H](C)CC)C(C)C)C(C)C)NC(=O)[C@H](CC(C)C)NC(=O)[C@H](Cc2ccccc2)NC(=O)[C@@H]2CCCN2C(=O)[C@H](CC(N)=O)NC(=O)[C@H](Cc2ccccc2)NC1=O)[C@@H](C)CC)[C@@H](C)O | CTSB | enzyme activity, inhibitor | – | pIC50 | < 3.70 |
| CCC(C(=O)Nc1cc(NC2CNC2)ccc1C)n1cccc2nc(SCc3ccc(F)cc3)nc1-2 (stereo not shown) | CTSB | enzyme activity, inhibitor | – | pIC50 | < 4.00 |
| CNC(=O)c1ccc(-c2cnn3ccc(C(=O)N(C)c4ccc(Cl)c(C(=O)O)c4)cc23)cc1 | ALK tyrosine kinase receptor (ALK, Homo sapiens, UniProt Q9UM73) | enzyme activity, inhibitor | – | pIC50 | < 4.52 |
| CC(C)C[C@H](NC(=O)[C@H]1O[C@@H]1C(=O)O)C(=O)NCCCCN=C(N)N | CTSB | enzyme activity, inhibitor | – | pIC50 | 8.28 |
| CC(=O)N[C@H]1Cc2ccc(cc2)OC/C=C/C[C@@H](C(=O)N[C@@H](CCCNC(=N)N)C(=O)c2nc3ccccc3s2)NC(=O)[C@H](CC(C)C)NC1=O | Suppressor of tumorigenicity 14 protein (ST14, Homo sapiens, UniProt Q9Y5Y6) | enzyme activity, inhibitor, fluorescence | with preincubation | pIC50 | 8.34 |
